From ChEMBL document CHEMBL4732018, “Design, synthesis, and biological evaluation of pyrazole-linked aloe emodin derivatives as potential anticancer agents” (RSC Med Chem, 2021)
Values belong to the compound of their own block, whether it stands above or below them. The source made the active and inactive calls. No cut-off for these calls is given here.

What was measured:
[1] = test system: HepG2; experiment: Anticancer activity against human HepG2 cells assessed as cell growth inhibition measured after 48 hrs by MTT assay; format: functional, cell-based; conditions: HepG2, 48 h
Method in brief: (§1)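 MTT test on ATCC lines grown in RPMI with 10% FBS and antibiotic/antimycotic at 37 °C in 5% CO₂. Cells were seeded at 4 x 10^3/well and treated for 48 h at 2.5, 5, 10 and 20 µM, from DMSO stocks diluted in medium. MTT (10 mg/mL stock) was then added for 3 h and absorbance read at 540 nm. IC50 derived; three independent experiments.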

[2] = test system: B16-F10; experiment: Anticancer activity against mouse B16-F10 cells assessed as cell growth inhibition measured after 48 hrs by MTT assay; format: functional, cell-based; conditions: B16-F10, 48 h; method in brief: as §1
[3] = test system: HEK293; experiment: Cytotoxicity against human HEK293 cells assessed as cell growth inhibition measured after 48 hrs by MTT assay; format: cell-based; conditions: HEK293, 48 h; method in brief: as §1
[4] = test system: MDA-MB-231; experiment: Anticancer activity against human MDA-MB-231 cells assessed as cell growth inhibition measured after 48 hrs by MTT assay; format: functional, cell-based; conditions: MDA-MB-231, 48 h; method in brief: as §1
[5] = test system: MCF7; experiment: Anticancer activity against human MCF-7 cells assessed as cell growth inhibition measured after 48 hrs by MTT assay; format: functional, cell-based; conditions: MCF7, 48 h; method in brief: as §1
[6] = test system: MDA-MB-231; experiment: Induction of cell cycle arrest in human MDA-MB-231 cells assessed as accumulation at G2/M phase at 5 uM measured after 24 hrs by PI staining based flow cytometry (reference value: 4.31 %); format: functional
[7] = test system: MDA-MB-231; experiment: Induction of apoptosis in human MDA-MB-231 cells assessed as late apoptotic cells at 10 uM measured after 24 hrs by Annexin V-FITC/PI staining based flow cytometric analysis; format: functional
[8] = test system: MDA-MB-231; experiment: Induction of cell cycle arrest in human MDA-MB-231 cells assessed as accumulation at G0/G1 phase at 20 uM measured after 24 hrs by PI staining based flow cytometry (reference value: 76.36 %); format: functional
[9] = test system: MDA-MB-231; experiment: Induction of membrane disintegrity in human MDA-MB-231 cells assessed as increase in LDH release at 2.5 to 20 uM incubated for 48 hrs by LDH leakage assay; format: functional, cell-based; conditions: dose 2.5-20 µM
Method in brief: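 Extracellular LDH kit assay. Cells were seeded at 4 x 10^3/well and treated 48 h at various concentrations. 20 µL of culture supernatant was assayed with absorbance at 450 nm. Results are expressed as % LDH leakage relative to untreated control cells; triplicate, mean ± SD.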

[10] = test system: MDA-MB-231; experiment: Induction of apoptosis in human MDA-MB-231 cells assessed as late apoptotic cells at 5 uM measured after 24 hrs by Annexin V-FITC/PI staining based flow cytometric analysis; format: functional
[11] = test system: MDA-MB-231; experiment: Induction of apoptosis in human MDA-MB-231 cells assessed as early apoptotic cells at 5 uM measured after 24 hrs by Annexin V-FITC/PI staining based flow cytometric analysis (reference value: 6.73 %); format: functional
[12] = test system: MDA-MB-231; experiment: Induction of apoptosis in human MDA-MB-231 cells assessed as early apoptotic cells at 10 uM measured after 24 hrs by Annexin V-FITC/PI staining based flow cytometric analysis (reference value: 6.73 %); format: functional
[13] = test system: MDA-MB-231; experiment: Induction of cell cycle arrest in human MDA-MB-231 cells assessed as accumulation at G1/S phase at 20 uM measured after 24 hrs by PI staining based flow cytometry (reference value: 19.33 %); format: functional
[14] = test system: MDA-MB-231; experiment: Induction of cell cycle arrest in human MDA-MB-231 cells assessed as accumulation at G2/M phase at 20 uM measured after 24 hrs by PI staining based flow cytometry (reference value: 4.31 %); format: functional
[15] = test system: MDA-MB-231; experiment: Induction of cell cycle arrest in human MDA-MB-231 cells assessed as accumulation at G1/S phase at 10 uM measured after 24 hrs by PI staining based flow cytometry (reference value: 19.33 %); format: functional
[16] = test system: MDA-MB-231; experiment: Induction of apoptosis in human MDA-MB-231 cells assessed as increase in caspase 2 activity at 5 to 20 uM pretreated for 48 hrs followed by VDVAD-pNA substrate addition for 2 hrs by colorimetric analysis; format: functional, cell-based; conditions: dose 5-20 µM, time 50.0 hrs
Method in brief: (§2)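 Colorimetric caspase kit. MDA-MB-231 cells were cultured 24 h, then treated at 0, 5, 10 and 20 µM for 48 h. Lysates were mixed with reaction buffer containing 10 mM DTT. pNA substrate was added at 4 mM final (VDVAD for caspase-2, DEVD for caspase-3, VEID for caspase-6) and incubated 2 h at 37 °C. Absorbance read at 405 nm; triplicate, mean ± SD.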

[17] = test system: MDA-MB-231; experiment: Induction of cell cycle arrest in human MDA-MB-231 cells assessed as accumulation at G2/M phase at 10 uM measured after 24 hrs by PI staining based flow cytometry (reference value: 4.31 %); format: functional
[18] = test system: MDA-MB-231; experiment: Induction of cell cycle arrest in human MDA-MB-231 cells assessed as accumulation at G0/G1 phase at 10 uM measured after 24 hrs by PI staining based flow cytometry (reference value: 76.36 %); format: functional
[19] = test system: MDA-MB-231; experiment: Induction of cell cycle arrest in human MDA-MB-231 cells assessed as accumulation at G1/S phase at 5 uM measured after 24 hrs by PI staining based flow cytometry (reference value: 19.33 %); format: functional
[20] = test system: MDA-MB-231; experiment: Induction of apoptosis in human MDA-MB-231 cells assessed as increase in caspase 8 activity at 5 to 20 uM pretreated for 48 hrs followed by IETD-pNA substrate addition for 2 hrs by colorimetric analysis; format: functional, cell-based; conditions: dose 5-20 µM, time 50.0 hrs
[21] = test system: MDA-MB-231; experiment: Induction of cell cycle arrest in human MDA-MB-231 cells assessed as accumulation at G0/G1 phase at 5 uM measured after 24 hrs by PI staining based flow cytometry (reference value: 76.36 %); format: functional
[22] = test system: MDA-MB-231; experiment: Induction of cell cycle arrest in human MDA-MB-231 cells assessed as accumulation at sub G0 phase at 10 uM measured after 24 hrs by PI staining based flow cytometry (reference value: 1.33 %); format: functional
[23] = test system: MDA-MB-231; experiment: Induction of cell cycle arrest in human MDA-MB-231 cells assessed as accumulation at sub G0 phase at 5 uM measured after 24 hrs by PI staining based flow cytometry (reference value: 1.33 %); format: functional
[24] = test system: MDA-MB-231; experiment: Induction of apoptosis in human MDA-MB-231 cells assessed as increase in caspase 3 activity at 5 to 20 uM pretreated for 48 hrs followed by DEVD-pNA substrate addition for 2 hrs by colorimetric analysis; format: functional, cell-based; conditions: dose 5-20 µM, time 50.0 hrs; method in brief: as §2
[25] = test system: MDA-MB-231; experiment: Induction of apoptosis in human MDA-MB-231 cells assessed as early apoptotic cells at 20 uM measured after 24 hrs by Annexin V-FITC/PI staining based flow cytometric analysis (reference value: 6.73 %); format: functional
[26] = test system: MDA-MB-231; experiment: Induction of cell cycle arrest in human MDA-MB-231 cells assessed as accumulation at sub G0 phase at 20 uM measured after 24 hrs by PI staining based flow cytometry (reference value: 1.33 %); format: functional
[27] = test system: MDA-MB-231; experiment: Induction of apoptosis in human MDA-MB-231 cells assessed as late apoptotic cells at 20 uM measured after 24 hrs by Annexin V-FITC/PI staining based flow cytometric analysis; format: functional
[28] = test system: MDA-MB-231; experiment: Induction of apoptosis in human MDA-MB-231 cells assessed as increase in caspase 9 activity at 5 to 20 uM pretreated for 48 hrs followed by LEHD-pNA substrate addition for 2 hrs by colorimetric analysis; format: functional, cell-based; conditions: dose 5-20 µM, time 50.0 hrs
[29] = test system: MDA-MB-231; experiment: Induction of apoptosis in human MDA-MB-231 cells assessed as increase in caspase 6 activity at 5 to 20 uM pretreated for 48 hrs followed by VEID-pNA substrate addition for 2 hrs by colorimetric analysis; format: functional, cell-based; conditions: dose 5-20 µM, time 50.0 hrs; method in brief: as §2

Structure (SMILES): CCOC(=O)c1c(-c2cc(O)c3c(c2)C(=O)c2cccc(O)c2C3=O)nn(-c2ccc(C(C)C)cc2)c1C(=O)OCC
IC50 [1]: 3.35 µM
IC50 [2]: 1.15 µM
IC50 [3]: 9.32 µM
IC50 [4]: 4.46 µM
IC50 [5]: 0.87 µM

Structure (SMILES): COC(=O)c1c(-c2cc(O)c3c(c2)C(=O)c2cccc(O)c2C3=O)nn(-c2ccc(C(C)C)cc2)c1C(=O)OC
Activity [6]: 0.62%
Activity [7]: 14.24%
Activity [8]: 74.2%
Activity [9]: Active
Activity [10]: 17.43%
Activity [11]: 20.55%
Activity [12]: 38.08%
Activity [13]: 25.8%
IC50 [1]: 3.99 µM
Activity [14]: 0%
Activity [15]: 34.14%
Activity [16]: Active
Activity [17]: 0.05%
Activity [18]: 65.81%
Activity [19]: 22.19%
IC50 [2]: 6.06 µM
Activity [20]: Active
IC50 [3]: 21.2 µM
Activity [21]: 77.2%
Activity [22]: 10.87%
IC50 [4]: 1.66 µM
Activity [23]: 5.66%
Activity [24]: Active
Activity [25]: 35.34%
Activity [26]: 61.45%
Activity [27]: 50.45%
Activity [28]: Active
Activity [29]: Active
IC50 [5]: 2.68 µM

Structure (SMILES): COC(=O)c1c(-c2cc(O)c3c(c2)C(=O)c2cccc(O)c2C3=O)nn(-c2ccc(C)cc2)c1C(=O)OC
Activity [6]: 5.77%
Activity [7]: 38.13%
Activity [8]: 69.82%
Activity [9]: Active
Activity [10]: 19%
Activity [11]: 38.3%
Activity [12]: 16.43%
Activity [13]: 17.85%
IC50 [1]: 5.62 µM
Activity [14]: 12.33%
Activity [15]: 32.1%
Activity [16]: Active
Activity [17]: 4.54%
Activity [18]: 63.3%
Activity [19]: 36.97%
IC50 [2]: 9.57 µM
Activity [20]: Active
IC50 [3]: 30.1 µM
Activity [21]: 57.25%
Activity [22]: 8.2%
IC50 [4]: 1.32 µM
Activity [23]: 3.22%
Activity [24]: Active
Activity [25]: 12.47%
Activity [26]: 25.8%
Activity [27]: 71.81%
Activity [28]: Active
Activity [29]: Active
IC50 [5]: 0.99 µM

Structure (SMILES): O=C1c2cccc(O)c2C(=O)c2c(O)cc(CO)cc21 [ALOE-EMODIN]
IC50 [1]: 6.13 µM
IC50 [2]: 3.12 µM
IC50 [3]: 1 µM
IC50 [4]: 12.2 µM
IC50 [5]: 4.14 µM

Structure (SMILES): O=Cc1cc(O)c2c(c1)C(=O)c1cccc(O)c1C2=O
IC50 [1]: 3.15 µM
IC50 [2]: 2.9 µM
IC50 [3]: 4.49 µM
IC50 [4]: 4.99 µM
IC50 [5]: 2.68 µM

The next compounds have a lower IC50 [1] than those just listed; values first:

IC50 [1]: 1.26 µM
IC50 [2]: 8.15 µM
IC50 [4]: 2.16 µM
IC50 [5]: 8.98 µM
Structure (SMILES): CCOC(=O)c1c(-c2cc(O)c3c(c2)C(=O)c2cccc(O)c2C3=O)nn(-c2ccc(Br)cc2)c1C(=O)OCC
IC50 [3]: 9.07 µM

IC50 [1]: 2.35 µM
IC50 [2]: 3.28 µM
IC50 [4]: 2.56 µM
Structure (SMILES): COc1cccc2c1C(=O)c1c(O)c3c(c(O)c1C2=O)C[C@@](O)(C(=O)CO)C[C@@H]3O[C@H]1C[C@H](N)[C@H](O)[C@H](C)O1 [DOXORUBICIN]
IC50 [3]: 1.65 µM

IC50 [1]: 2.29 µM
IC50 [2]: 6.09 µM
IC50 [4]: 3.68 µM
IC50 [5]: 1.16 µM
Structure (SMILES): COC(=O)c1c(-c2cc(O)c3c(c2)C(=O)c2cccc(O)c2C3=O)nn(-c2ccc(OC(F)(F)F)cc2)c1C(=O)OC
IC50 [3]: 6.84 µM

IC50 [1]: 1.34 µM
IC50 [2]: 3.46 µM
IC50 [4]: 1.15 µM
IC50 [5]: 4.62 µM
Structure (SMILES): CCOC(=O)c1c(-c2cc(O)c3c(c2)C(=O)c2cccc(O)c2C3=O)nn(-c2ccc(C#N)cc2)c1C(=O)OCC
IC50 [3]: 1.97 µM

IC50 [1]: 1.35 µM
IC50 [2]: 1.57 µM
IC50 [4]: 7.56 µM
IC50 [5]: 1.13 µM
Structure (SMILES): CCOC(=O)c1c(-c2cc(O)c3c(c2)C(=O)c2cccc(O)c2C3=O)nn(-c2ccccc2C)c1C(=O)OCC
IC50 [3]: 2.47 µM
